# Tests used:
# [1] = Cytotoxicity against human DU145 cells assessed as cell growth inhibition after 48 hrs by MTT assay; format: functional, cell-based; conditions: DU-145, 48 h
# Method in brief: (§1)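 Cell lines (NCCS) grown in DMEM or RPMI with 10% FBS and antibiotic-antimycotic at 37 °C, 5% CO2, 90% humidity. Cells seeded at 3-5×10^3 per well, treated 48 h with serial dilutions in medium beside vehicle control. Medium replaced with MTT (0.5 mg/mL) for 4 h, absorbance read at 570 nm. IC50 taken from concentration-response curves; sunitinib served as reference.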
# [2] = Cytotoxicity against human PC3 cells assessed as cell growth inhibition after 48 hrs by MTT assay; format: functional, cell-based; conditions: PC-3, 48 h; method in brief: as §1
# [3] = Cytotoxicity against human BT549 cells assessed as cell growth inhibition after 48 hrs by MTT assay; format: functional, cell-based; conditions: BT-549, 48 h; method in brief: as §1
# [4] = Cytotoxicity against human A549 cells assessed as cell growth inhibition after 48 hrs by MTT assay; format: functional, cell-based; conditions: A549, 48 h; method in brief: as §1
# [5] = Cytotoxicity against human HeLa cells assessed as cell growth inhibition after 48 hrs by MTT assay; format: functional, cell-based; method in brief: as §1
# [6] = Cytotoxicity against human MDA-MB-231 cells assessed as cell growth inhibition after 48 hrs by MTT assay; format: functional, cell-based; conditions: MDA-MB-231, 48 h; method in brief: as §1
# [7] = Cytotoxicity against human RWPE1 cells assessed as cell growth inhibition after 48 hrs by MTT assay; format: toxicity, cell-based, RWPE-1
SMILES,IC50 [1] [µM],IC50 [2] [µM],IC50 [3] [µM],IC50 [4] [µM],IC50 [5] [µM],IC50 [6] [µM],IC50 at 48 h [7] [µM]
Cc1ccc(C(C#Cc2ccccc2)c2ccc3c(c2)/C(=C\c2cccc(OCc4cn(Cc5ccccc5)nn4)c2)C(=O)N3)cc1 (centres undefined),28.9,> 50,> 50,36.6,32.8,–,–
O=C1Nc2cc(Cl)ccc2/C1=C\c1cccc(OCc2cn(Cc3ccccc3)nn2)c1,20.1,> 50,> 50,> 50,> 50,> 50,–
CCN(CC)CCNC(=O)c1c(C)[nH]c(/C=C2\C(=O)Nc3ccc(F)cc32)c1C [SUNITINIB],16.3,12.6,–,–,10.4,7.4,25.2
O=C1Nc2ccc([N+](=O)[O-])cc2/C1=C\c1cccc(OCc2cn(Cc3ccccc3)nn2)c1,–,> 50,> 50,> 50,> 50,> 50,–
COc1ccc(Cc2ccc3c(c2)/C(=C\c2cccc(OCc4cn(Cc5ccccc5)nn4)c2)C(=O)N3)cc1,> 50,32.2,> 50,> 50,–,> 50,–
O=C1Nc2ccccc2/C1=C\c1cccc(OCc2cn(Cc3ccccc3)nn2)c1,31.7,29.5,> 50,> 50,32.3,–,–
COc1cc(Cn2cc(COc3cccc(/C=C4/C(=O)Nc5ccccc54)c3)nn2)cc(OC)c1,25.6,37.1,–,26.7,22,11.7,–
O=Cc1cccc(OCc2cn(Cc3ccccc3)nn2)c1,> 50,> 50,> 50,> 50,> 50,> 50,–
O=C1Nc2ccc(F)cc2/C1=C\c1cccc(OCc2cn(Cc3ccccc3)nn2)c1,–,> 50,> 50,> 50,> 50,> 50,–
O=C1Nc2ccc(Cl)cc2/C1=C/c1cccc(OCc2cn(Cc3ccccc3)nn2)c1,24.2,> 50,–,> 50,–,–,–
O=C1Nc2ccc(C(c3ccccc3)c3ccccc3)cc2/C1=C\c1cccc(OCc2cn(Cc3ccccc3)nn2)c1,> 50,> 50,> 50,> 50,> 50,> 50,–
CC(=O)c1ccc2c(c1)/C(=C/c1cccc(OCc3cn(Cc4ccccc4)nn3)c1)C(=O)N2,> 50,> 50,> 50,36.3,> 50,> 50,–
O=C1Nc2cc(Br)ccc2/C1=C\c1cccc(OCc2cn(Cc3ccccc3)nn2)c1,5.7,> 50,> 50,9.6,–,–,–
O=C1Nc2ccc(C(=O)c3ccccc3)cc2/C1=C\c1cccc(OCc2cn(Cc3ccccc3)nn2)c1,> 50,> 50,> 50,> 50,> 50,> 50,–
Cc1ccc(C(C#Cc2ccccc2)c2ccc3c(c2)/C(=C/c2cccc(OCc4cn(Cc5ccccc5)nn4)c2)C(=O)N3)cc1 (centres undefined),> 50,> 50,> 50,> 50,> 50,> 50,–
O=C1Nc2ccc(Br)cc2/C1=C/c1cccc(OCc2cn(Cc3ccccc3)nn2)c1,35.1,> 50,> 50,> 50,> 50,> 50,–
O=C1Nc2ccccc2/C1=C/c1cccc(OCc2cn(Cc3ccccc3)nn2)c1,–,34.5,> 50,31.5,–,–,–
COc1cc(Cn2cc(COc3cccc(/C=C4\C(=O)Nc5ccccc54)c3)nn2)cc(OC)c1,–,31.7,> 50,43.3,33.8,> 50,–
COc1ccc(Cc2ccc3c(c2)/C(=C/c2cccc(OCc4cn(Cc5ccccc5)nn4)c2)C(=O)N3)cc1,6.7,> 50,36,30.5,7.7,20.4,–
CC(=O)c1ccc2c(c1)/C(=C\c1cccc(OCc3cn(Cc4ccccc4)nn3)c1)C(=O)N2,> 50,> 50,> 50,> 50,> 50,> 50,–
